Results as given in PubChem BioAssay AID588395 (Southern Research Specialized Biocontainment Screening …, 2011).
Calls of active or inactive are those of the source.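 The calls were made as follows: active = phage lysis blocked by at least 50% at any tested dose; inconclusive = replicate wells disagree with each other; inactive = the rest.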

System: not listed separately
Assay: blocking phage-induced lysis of E. coli UTI89 – set 7, capsule biogenesis inhibitor project, dose response (AID 588395)
Conditions: E. coli UTI89 K1F phage lysis inhibition, OD600 3 h; at 100 µM (top of the series)
Summary of the method: (§1)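 Material – E. coli UTI89 (K1) · Quantity – culture at 1:100 dilution · Medium – LB broth · Also added – K1F phage · Times – 1.25 h pre-infection at 37 °C, 3 h phage exposure · Detection – absorbance at 600 nm (OD600) · Read-out – inhibition of phage lysis from OD600 at 3 h post-infection · Controls – phage-resistant kpsM mutant culture as lysis-resistant comparison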

| SMILES | inhibition of phage lysis |
| --- | --- |
| O=C(Nc1nc2ccc(Cl)cc2s1)c1ccc(Br)s1 | 6.12% (inactive) |
| COc1ccc2nc(NC(=O)c3ccc(Br)o3)sc2c1 | 41.7% (inactive) |
| O=C(Nc1nc2ccc(F)cc2s1)c1ccc(Br)cc1 | -15.7% (inactive) |
| Cc1ccc(C(=O)Nc2nc3ccccc3s2)s1 | -9.44% (inactive) |
| O=C(Nc1nc2ccccc2s1)c1ccc(Br)cc1 | 1.7% (inactive) |
| O=C(Nc1nc2ccc(C(F)(F)F)cc2s1)c1ccc(Br)s1 | 2.86% (inactive) |
| O=C(Nc1nc2ccc(F)cc2s1)c1ccc(Br)s1 | 6.49% (inactive) |
| COc1ccc2nc(NC(=O)c3ccc(C)s3)sc2c1 | -3.86% (inactive) |
| COc1ccc(NC(=O)c2ccc3ncsc3c2)cc1 | 4.51% (inactive) |
| O=C(Nc1nc2ccc(OC(F)(F)F)cc2s1)c1ccc(Br)cc1 | -15.3% (inactive) |
| O=C(Nc1nc2ccc(OC(F)(F)F)cc2s1)c1ccc(Br)o1 | -11.1% (inactive) |
| O=C(Nc1nc2ccc(F)cc2s1)c1ccc(Br)o1 | 15.8% (inactive) |
| O=C(Nc1nc2ccc(C(F)(F)F)cc2s1)c1ccc(Br)cc1 | 2.13% (inactive) |
| O=C(Nc1nc2ccc(Br)cc2s1)c1ccc(Br)s1 | 18% (inactive) |
| O=C(Nc1nc2ccc(OC(F)(F)F)cc2s1)c1ccc(Br)s1 | 1.91% (inactive) |
| Cc1ccc(C(=O)Nc2nc3ccc(Br)cc3s2)s1 | -11.1% (inactive) |
| COc1ccc2nc(NC(=O)c3cc(Br)c(Br)s3)[nH]c2c1 | -1.23% (inactive) |
| Cc1ccc(C(=O)Nc2nc3ccc(Cl)cc3s2)s1 | -2.05% (inactive) |
| COc1ccc(NC(=O)c2ccc3ncccc3c2)cc1 | -4.29% (inactive) |
| O=C(Nc1cccnc1)c1ccc2ncsc2c1 | 0.82% (inactive) |

| SMILES | inhibition of phage lysis |
| --- | --- |
| O=C(Nc1nc2ccc(Cl)cc2s1)c1ccc(Br)o1 | -4.26% (inactive) |
| O=C(Nc1nc2ccc(C(F)(F)F)cc2s1)c1ccc(Br)o1 | 1.64% (inactive) |
| O=S(=O)(Nc1nc2ccccc2s1)c1ccc(Br)s1 | -2.08% (inactive) |
| O=C(Nc1nc2ccccc2s1)c1ccc(Br)s1 | -6.12% (inactive) |
| O=S(=O)(Nc1nc2ccc(Br)cc2s1)c1ccc(Br)s1 | 6.67% (inactive) |
| O=C(Nc1ccc(C(F)(F)F)cc1)c1ccc2ncccc2c1 | 2.46% (inactive) |
| O=C(Nc1nc2ccc(Br)cc2s1)c1ccc(Br)cc1 | 2.55% (inactive) |
| COC(=O)c1ccc(NC(=O)c2ccc3ncsc3c2)cc1 | 9.02% (inactive) |
| O=C(Nc1ccc(Br)cc1)c1ccc2ncccc2c1 | -0.43% (inactive) |
| COc1ccc2nc(NC(=O)c3ccc(Br)cc3)[nH]c2c1 | -2.55% (inactive) |
| COC(=O)c1ccc(NC(=O)c2ccc3ncccc3c2)cc1 | 39.1% (inactive) |
| COc1ccc2nc(NC(=O)c3ccc(Br)cc3)sc2c1 | 4.68% (inactive) |
| O=C(Nc1nc2ccccc2s1)c1ccc(Br)o1 | 0% (inactive) |
| Cc1ccc(NC(=O)c2ccc3ncccc3c2)cc1 | 0% (inactive) |
| O=C(Nc1nc2ccc(Br)cc2s1)c1ccc(Br)o1 | 9.79% (inactive) |
| COc1ccc2nc(NC(=O)c3ccc(Br)s3)[nH]c2c1 | 0.85% (inactive) |
| O=C(Nc1nc2ccc(Cl)cc2s1)c1ccc(Br)cc1 | 12.9% (inactive) |
| COc1ccc2nc(NC(=O)c3ccc(Br)o3)[nH]c2c1 | 0.41% (inactive) |
| COc1ccc2nc(NS(=O)(=O)c3ccc(Br)s3)sc2c1 | -0.42% (inactive) |

System: E. coli UTI89 K1F phage lysis inhibition, OD600 3 h
Assay: as above
Conditions: not given
Summary of the method: as §1

| IC50 [nM] | SMILES |
| --- | --- |
| 1310 | O=C(Nc1ccncc1)c1ccc2ncsc2c1 |
| 2150 | COc1ccc2nc(NC(=O)c3ccc(Br)s3)sc2c1 |
